Reference: ChEMBL document CHEMBL1142997 (J Med Chem, 2007)

Assays:
[1] = target: T1, Hydroxycarboxylic acid receptor 3 (Homo sapiens, UniProt P49019); experiment: Activity at GPR109b in CHO cells assessed as inhibition of forskolin-induced cAMP generation; type: functional, cell-based
Summary of the method: (§1)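 Whole-cell adenylyl cyclase FlashPlate cAMP assay on a stable receptor clone (positive clones picked by anti-HA immunostaining). Each well held 50 000 cells, stimulated with 5 µM forskolin. Normalisation: forskolin-stimulated cAMP set at 100%, cAMP from cells without forskolin at 200%. Potency reported as EC50 with number of determinations (n).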

[2] = target: T1, Hydroxycarboxylic acid receptor 3; experiment: Activity at GPR109b in CHO cells assessed as inhibition of forskolin-induced cAMP generation upto 100 uM; type: functional, cell-based; set-up: scale not given: the % may be the effect or the level left; summary of the method: as §1
Homo sapiens = species on record: Homo sapiens; experiment: Selectivity for GPR109a over GPR109b; type: functional
Summary of the method: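 Whole-cell cAMP (adenylyl cyclase activation) FlashPlate assay on stable clones expressing GPR109a or GPR109b; clones picked by anti-HA immunostaining. Each clone was optimized separately, using 50 000 cells per well and 5 µM forskolin stimulation. Forskolin-stimulated cAMP was set as 100% and unstimulated cAMP as 200%. Agonist EC50 was measured at each receptor.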

T1 sequence (P49019 whole entry): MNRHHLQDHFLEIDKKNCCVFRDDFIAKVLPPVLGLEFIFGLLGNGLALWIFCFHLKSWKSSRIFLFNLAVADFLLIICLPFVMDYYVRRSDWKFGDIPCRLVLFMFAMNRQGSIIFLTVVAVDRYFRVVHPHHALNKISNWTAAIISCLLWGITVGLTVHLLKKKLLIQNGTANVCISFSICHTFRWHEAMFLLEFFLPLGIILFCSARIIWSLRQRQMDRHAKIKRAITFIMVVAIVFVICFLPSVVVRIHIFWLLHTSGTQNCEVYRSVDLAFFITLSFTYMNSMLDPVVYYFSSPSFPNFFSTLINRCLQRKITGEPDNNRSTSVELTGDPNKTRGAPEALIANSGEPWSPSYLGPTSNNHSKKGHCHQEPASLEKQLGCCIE

Row | SMILES | EC50 [1] | further results
1 | Cc1cc(C2(C)OC(C(=O)O)=CC2=O)cs1 (single isomer, unassigned; (+)) | 0.18 µM (agonist) | –
2 | CC1(c2ccccc2)OC(C(=O)O)=CC1=O (stereo in doubt; 5a) [ACIFRAN] | 4.2 µM (agonist) | –
3 | CC1(c2csc(Br)c2)OC(C(=O)O)=CC1=O (stereo in doubt; 5ai) | 1.5 µM (agonist) | –
4 | CC1(c2cc(F)cc(F)c2)OC(C(=O)O)=CC1=O (stereo not given) | 33 µM (agonist) | –
5 | CC1(c2ccc(F)cc2)OC(C(=O)O)=CC1=O (stereo not given) | 9.9 µM (agonist) | –
6 | CC1(c2ccc(F)cc2F)OC(C(=O)O)=CC1=O (stereo not given) | 24 µM (agonist) | –
7 | CC1(c2cccc(Br)c2)OC(C(=O)O)=CC1=O (stereo in doubt; 5u) | 4.9 µM (agonist) | –
8 | CC1(c2cccnc2)OC(C(=O)O)=CC1=O (stereo not given) | – | Activity [2]: < 50%
9 | CC1(c2ccc(F)c(F)c2)OC(C(=O)O)=CC1=O (stereo not given) | 19 µM (agonist) | –
10 | CC1(c2csc(Cl)c2)OC(C(=O)O)=CC1=O (stereo in doubt; 5ah) | 1.7 µM (agonist) | –
11 | CC1(c2ccccc2)OC(C(=O)O)=CC1=O (stereo in doubt; (+)-5a) [ACIFRAN] | 3 µM (agonist) | –
12 | CC1(c2cccc(C(F)(F)F)c2)OC(C(=O)O)=CC1=O (stereo not given) | 12.6 µM (agonist) | –
13 | Cc1cnc(C(=O)O)c[n+]1[O-] | – | Activity [2]: < 50%
14 | CC1(c2csc(Cl)c2)OC(C(=O)O)=CC1=O (single isomer, unassigned; (+)) | 0.69 µM (agonist) | –
15 | Cc1cc(C2(C)OC(C(=O)O)=CC2=O)cs1 (stereo in doubt; (-)-5aj) | 5 µM (agonist) | –
16 | CC1(c2ccc(Cl)s2)OC(C(=O)O)=CC1=O (stereo not given) | 3.7 µM (agonist) | –
17 | CC1(C2=CCCC2)OC(C(=O)O)=CC1=O (stereo not given) | 5.1 µM (agonist) | –
18 | Cc1ccc(C2(C)OC(C(=O)O)=CC2=O)s1 (stereo not given) | 0.27 µM (agonist) | –
19 | O=C(O)C1=CC(=O)C2(CCc3ccccc32)O1 (stereo not given) | – | Activity [2]: < 50%
20 | CC1(c2ccncc2)OC(C(=O)O)=CC1=O (stereo not given) | – | Activity [2]: < 50%

Row | SMILES | EC50 [1] | further results
21 | CC1(c2ccccc2)OC(C(=O)O)=CC1=O (stereo in doubt; 5a) | – | Selectivity ratio (Homo sapiens): 3
22 | Cc1cccc(C2(C)OC(C(=O)O)=CC2=O)c1 (stereo not given) | – | Activity [2]: < 50%
23 | Cc1sc(C2(C)OC(C(=O)O)=CC2=O)cc1Br (stereo not given) | 10.4 µM (agonist) | –
24 | CC1(c2cc(Br)cs2)OC(C(=O)O)=CC1=O (stereo not given) | 4.1 µM (agonist) | –
25 | Cc1csc(C2(C)OC(C(=O)O)=CC2=O)c1 (stereo not given) | 1.8 µM (agonist) | –
26 | COc1cccc(C2(C)OC(C(=O)O)=CC2=O)c1 (stereo not given) | – | Activity [2]: < 50%
27 | CC1(c2ccsc2)OC(C(=O)O)=CC1=O (stereo not given) | 4.2 µM (agonist) | –
28 | CC1(c2ccco2)OC(C(=O)O)=CC1=O (stereo not given) | – | Activity [2]: < 50%
29 | O=C(O)c1cccnc1 | – | Activity [2]: < 50%
30 | CC1(c2cccc(Br)c2)OC(C(=O)O)=CC1=O (single isomer, unassigned; (+)) | 14 µM (agonist) | –
31 | CC1(c2cccc(Cl)c2)OC(C(=O)O)=CC1=O (stereo not given) | 22 µM (agonist) | –
32 | CC1(c2csc(Cl)c2)OC(C(=O)O)=CC1=O (stereo in doubt; (-)-5ah) | 16 µM (agonist) | –
33 | Cc1cc(C2(C)OC(C(=O)O)=CC2=O)cs1 (stereo in doubt; 5aj) | 0.18 µM (agonist) | –
34 | CC1(c2csc(Br)c2)OC(C(=O)O)=CC1=O (stereo in doubt; (+)-5ai) | 0.37 µM (agonist) | –
35 | CC1(c2cccc(I)c2)OC(C(=O)O)=CC1=O (stereo not given) | 5.1 µM (agonist) | –
36 | CCC1(c2ccccc2)OC(C(=O)O)=CC1=O (stereo not given) | 4.8 µM (agonist) | –
37 | CC1(c2cc(Cl)ccc2Cl)OC(C(=O)O)=CC1=O (stereo not given) | – | Activity [2]: < 50%
38 | CC1(c2ccccc2)OC(C(=O)O)=CC1=O (single isomer, unassigned; (-)) | – | Activity [2]: < 50%
39 | CC1(c2c(F)cccc2F)OC(C(=O)O)=CC1=O (stereo not given) | 36 µM (agonist) | –
40 | CCc1cccc(C2(C)OC(C(=O)O)=CC2=O)c1 (stereo not given) | 6.2 µM (agonist) | –
